Consider one molecule from ChEMBL document CHEMBL1759908, “Design, synthesis and potential 6 Hz psychomotor seizure test activity of some novel 2-(substituted)-3-{[substituted]amino}quinazolin-4(3H)-one” (Eur J Med Chem, 2011).

Series [1] can be described thus: Neuroprotective activity against N-methyl-D-aspartate induced toxicity in hippocampus slices after 4 hrs propidium iodide staining. It counts as functional, tissue-based. Summed up: (§1)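 Organotypic hippocampal slice cultures were exposed to NMDA or kainic acid alone, or with the investigational compound, in the presence of propidium iodide. Cell death was read as propidium iodide fluorescence intensity and compared with slices given excitotoxin alone.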

Series [2] in a line: Neuroprotective activity against kainic acid induced toxicity in hippocampus slices after 4 hrs propidium iodide staining. The format is functional, tissue-based. Summed up:
as §1

Series [3] in a line: Lipophilicity, log P of the compound in octanol-phosphate buffer. It counts as physicochemical. Summed up:
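Experimental log P was measured by octanol-phosphate buffer partition. The mixture stood 24 h at room temperature and was then equilibrated 6 h in a separating funnel. Phases were separated and membrane-filtered, and drug in the aqueous phase was quantified by UV spectroscopy.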

The subject of series [4] is Mus musculus. Briefly: Anticonvulsant activity against 32 mA-current- for 3 secs induced seizure in ip dosed CF1 mouse after 0.5 hr by 6Hz psychomotor seizure test. It counts as functional. Summed up: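 Quantitative 6 Hz test in male CF-1 mice. The compound was suspended in 0.5% methylcellulose and given i.p. at 50, 100, 200 and 350 mg/kg, eight mice per dose. Mice were stimulated through corneal electrodes (32 mA, 3 s) at a 0.5 h time of peak effect. ED50 was derived from the number of mice protected per dose.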

Series [5] in a line: Toxicity in ip dosed CF1 mouse after 0.5 hr. The settings on record: in vivo. The format is organism-based. Summed up: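 Quantitative toxicity test in male CF-1 mice dosed i.p. (0.5% methylcellulose suspension) at 50, 100, 200 and 350 mg/kg, eight mice per dose. Motor impairment was scored at 0.5 h and TD50 derived from the number of toxic mice over the number tested.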
In series [6] the test system is Mus musculus. The series is described as follows: Neurotoxicity in CF1 mouse assessed as minimal motor impairment at 100 mg/kg, ip after 1 min by rotarod test. The settings on record: in vivo. Further details: dose 100 mg/kg, route intraperitoneal. The format is toxicity, organism-based. The method, boiled down:
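Neurotoxicity was scored as minimal motor impairment on the rotarod. Male CF-1 mice (18-25 g) received 100 mg/kg i.p. as a 0.5% methylcellulose suspension. Results are given as number toxic over number tested.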
On the technique in general: Falling from the rotarod earlier than controls is read as motor impairment.

The subject of series [7] is Mus musculus. The series is described as follows: Anticonvulsant activity in CF1 mouse assessed as protection against 32 mA-current- for 3 secs induced seizure at 100 mg/kg, ip after 0.25 hr by 6Hz psychomotor seizure test. The format is functional. The settings on record: route intraperitoneal. The method, boiled down:
(§2)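 Male CF-1 mice (18-25 g) received 100 mg/kg i.p. as a suspension in 0.5% methylcellulose. At 0.25, 0.5, 1.0, 2.0 and 4.0 h, four mice per time point were stimulated through corneal electrodes (32 mA, 3 s, 6 Hz). Mice without psychomotor seizure behaviour were counted as protected. Results are reported as number protected over number tested.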

For series [8], the system named is Mus musculus. Briefly: Anticonvulsant activity in CF1 mouse assessed as protection against 32 mA-current- for 3 secs induced seizure at 100 mg/kg, ip after 1 hr by 6Hz psychomotor seizure test. It counts as functional. The settings on record: route intraperitoneal. Summed up: as §2
Series [9] relates to Mus musculus. Briefly: Anticonvulsant activity in CF1 mouse assessed as protection against 32 mA-current- for 3 secs induced seizure at 100 mg/kg, ip after 2 hrs by 6Hz psychomotor seizure test. The format is functional. As to conditions: route intraperitoneal. The method, boiled down: as §2
Series [10] relates to Mus musculus. Briefly: Anticonvulsant activity in CF1 mouse assessed as protection against 32 mA-current- for 3 secs induced seizure at 100 mg/kg, ip after 4 hrs by 6Hz psychomotor seizure test. It counts as functional, organism-based. Further details: dose 100 mg/kg. Summed up: as §2
The subject of series [11] is Mus musculus. Briefly: Anticonvulsant activity in CF1 mouse assessed as protection against 32 mA-current- for 3 secs induced seizure at 100 mg/kg, ip after 0.5 hr by 6Hz psychomotor seizure test. It counts as functional. Summed up: as §2

Activity calls are given as the source filed them. No cut-off for these calls is given here.

By logP is commonly meant a log measure of how a compound divides between an organic and an aqueous phase. A low value points to lower lipophilicity. The term ED50 denotes the dose that gives a 50% effect, or the effect in half of the subjects. High values mean weaker potency, low ones greater potency. A word on the TD50: it is the 50% point of the dose-response relation for the toxic effect studied. Low readings indicate greater toxicity, high ones lower toxicity. With `Cc1cc(Oc2ccc(/C=N/n3c(-c4ccccc4)nc4ccccc4c3=O)cc2)ccc1Cl`, the result (in [1]; in series [2]; in the series on Mus musculus [10]) was inactive. The logP in series [3] was 6.52. Besides, in the series with Mus musculus [4], the ED50 is > 350 mg/kg. Also, the TD50 at 0.5 h in series [5] is > 350 mg/kg. For the same molecule, the Activity result with Mus musculus [6] is “Non-toxic”; with Mus musculus [7], 75%; in the series with Mus musculus [8], 25%; in the series with Mus musculus [9], 25%; with Mus musculus [11] (route intraperitoneal), 100%. For the same molecule, the result with Mus musculus [11] was Active.
